Assay results reported in ChEMBL document CHEMBL3098012, “A novel tamoxifen derivative, ridaifen-F, is a nonpeptidic small-molecule proteasome inhibitor” (Eur J Med Chem, 2014).
Active and inactive are the calls of the source. The calls are words filed in the database; no cut-off is given here.

Tests used:
[1] = target: T1, Proteasome Macropain subunit MB1 (Homo sapiens) (UniProt P28074); experiment: Inhibition of biotin-labeled belactosin A binding to human 20S proteasome beta 5 subunit at 100 uM preincubated for 1 hr followed by biotin-labeled belactosin A treatment measured after 1 hr by Western blotting analysis
T1 sequence (whole entry): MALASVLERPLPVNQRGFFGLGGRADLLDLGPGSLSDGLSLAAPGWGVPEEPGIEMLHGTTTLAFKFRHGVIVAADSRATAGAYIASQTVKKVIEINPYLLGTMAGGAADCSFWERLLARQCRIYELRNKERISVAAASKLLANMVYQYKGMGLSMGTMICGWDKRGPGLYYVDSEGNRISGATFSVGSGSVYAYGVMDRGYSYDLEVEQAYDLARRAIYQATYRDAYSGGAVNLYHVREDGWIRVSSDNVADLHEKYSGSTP
In short: (§1)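 Purified human 20S proteasome preincubated 1 h at 37 °C with varying compound levels, then biotin-belactosin A added to 1 µM for a further 1 h. Proteins separated by SDS-PAGE, blotted to PVDF, milk-blocked; biotin-labelled subunits detected with streptavidin-HRP and ECL.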

[2] = Inhibition of chymotrypsin-like activity of Saccharomyces cerevisiae 20S proteasome beta 5 subunit
[3] = target: T2, Proteasome component C5 (Homo sapiens) (UniProt P20618); experiment: Inhibition of biotin-labeled belactosin A binding to human 20S proteasome beta 1 subunit at 10 uM preincubated for 1 hr followed by biotin-labeled belactosin A treatment measured after 1 hr by Western blotting analysis; in short: as §1
T2 sequence (whole entry): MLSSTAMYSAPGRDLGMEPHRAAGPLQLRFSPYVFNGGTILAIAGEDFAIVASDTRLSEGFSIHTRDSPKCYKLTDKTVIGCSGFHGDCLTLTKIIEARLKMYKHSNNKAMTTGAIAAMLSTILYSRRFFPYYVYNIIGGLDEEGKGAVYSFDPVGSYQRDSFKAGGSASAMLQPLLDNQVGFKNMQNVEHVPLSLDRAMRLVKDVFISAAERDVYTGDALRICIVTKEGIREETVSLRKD

[4] = target: T3, Proteasome Macropain subunit MB1 (Homo sapiens, UniProt P28074); experiment: Noncompetitive inhibition of chymotrypsin-like activity of human 20S proteasome beta 5 subunit assessed as hydrolysis of succinyl-LLVY-AMC fluorogenic substrate Lineweaver-Burk plot analysis
T3 sequence (P28074 whole entry): T1 sequence (whole entry)

Homo sapiens [5] = species: Homo sapiens; experiment: Inhibition of cathepsin (unknown origin) at >10 uM
HeLa [6] = experiment: Cell cycle arrest in human HeLa cells assessed as accumulation at sub G1 phase at 60 uM after 24 hrs by propidium iodide staining-based flow cytometric analysis (reference value: 2.2%); format: functional
HL-60 = experiment: Cytotoxicity against […] human HL60 cells after 48 hrs by MTT assay; format: functional; conditions: HL-60, 48 h
In short: (§2)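 HEK293 (DMEM) or HL-60 (IMDM) cells, each with 10% FBS plus penicillin/streptomycin, seeded 5×10^3 cells/well in duplicate. Exposed 48 h to compound at […]. MTT reduction read as 560/750 nm absorbance ratio after HCl/2-propanol extraction. CyT50 from inhibition curve; means of triplicate.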

Homo sapiens [7] = species: Homo sapiens; experiment: Inhibition of calpain (unknown origin) at >10 uM
HeLa [8] = experiment: Cell cycle arrest in human HeLa cells assessed as accumulation at sub G1 phase at 10 uM after 24 hrs by propidium iodide staining-based flow cytometric analysis (reference value: 2.2%); format: functional
[9] = Cytotoxicity against ER-negative HEK293 cells after 48 hrs by MTT assay; format: cell-based; conditions: human; in short: as §2
HeLa [10] = experiment: Induction of apoptosis in human HeLa cells assessed as PARP cleavage after 24 hrs by Western blotting analysis; format: functional, cell-based
In short: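 HeLa cells seeded 4×10^5 cells/well, incubated 24 h with varying compound concentrations; PARP cleavage detected in lysates by Western blotting.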

[11] = target: T1, Proteasome Macropain subunit MB1 (Homo sapiens); experiment: Inhibition of biotin-labeled belactosin A binding to human 20S proteasome beta 5 subunit at 1 to 100 uM preincubated for 1 hr followed by biotin-labeled belactosin A treatment measured after 1 hr by Western blotting analysis; in short: as §1
[12] = target: T3, Proteasome Macropain subunit MB1; experiment: Inhibition of chymotrypsin-like activity of human 20S proteasome beta 5 subunit assessed as hydrolysis of succinyl-LLVY-AMC fluorogenic substrate measured for 1 hr by fluorometric analysis
In short: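 Purified human 20S proteasome (0.1 µg) incubated at 37 °C with 50 µM succinyl-LLVY-AMC (CT-L) or 20 µM Z-LLE-AMC (PGPH) and compound at 0.01–10 µM in 25 mM HEPES, 0.5 mM EDTA, 0.03% SDS. IC50 taken from inhibition curve; means of three experiments.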

[13] = target: T2, Proteasome component C5 (Homo sapiens); experiment: Inhibition of biotin-labeled belactosin A binding to human 20S proteasome beta 1 subunit preincubated for 1 hr followed by biotin-labeled belactosin A treatment measured after 1 hr by Western blotting analysis; in short: as §1
HeLa [14] = experiment: Induction of apoptosis in human HeLa cells assessed as caspase 3 cleavage at 1 to 30 uM after 24 hrs by Western blotting analysis; format: functional, cell-based
HeLa [15] = experiment: Inhibition of proteasome in human HeLa cells assessed as accumulation of ubiquitinated proteins at 30 uM after 24 hrs by Western blotting analysis; format: cell-based
In short: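 HeLa cells, 4×10^5 cells/well, treated 24 h with compound; vehicle control 0.25% DMSO. Lysed in Tris–HCl/2% SDS/glycerol buffer with protease and phosphatase inhibitors; 30 µg protein run on SDS-PAGE, PVDF blot probed with anti-ubiquitin (1:200), actin as loading reference, HRP secondary, ECL detection.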

SMILES: CCC(=C(c1ccc(OCCN2CCCCCC2)cc1)c1ccc(OCCN2CCCCCC2)cc1)c1ccccc1
- inhibition [1]: Active
- IC50 [2]: 1800 nM
- inhibition [3]: Active
- Ki [4]: 580 nM
- inhibition (Homo sapiens [5]): inactive
- Activity (HeLa [6]): 4.7%
- CC50 (HL-60): 3420 nM
- inhibition (Homo sapiens [7]): inactive
- Activity (HeLa [8]): 3.4%
- CC50 at 48 h [9]: 4380 nM
- Activity (HeLa [10]): Dose-dependent effect
- inhibition [11]: Active
- IC50 [12]: 640 nM
- inhibition [13]: Dose-dependent effect
- Activity (HeLa [14]): Active
- inhibition (HeLa [15]): Active
